According to ChEMBL document CHEMBL1938295, “Synthesis of substituted benzimidazolyl curcumin mimics and their anticancer activity” (Bioorg Med Chem Lett, 2012):

How the values were obtained:
Type in all cases: functional, cell-based
MCF7 = test: Cytotoxicity against human MCF7 cells after 24 to 48 hrs by MTT assay
SH-SY5Y = test: Cytotoxicity against human SH-SY5Y cells after 24 to 48 hrs by MTT assay
Procedure, shortened: (§1)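 Treatment began 24 h after seeding. Compounds were dissolved in DMSO and diluted in DMEM to final 1, 5, 10, 20 and 40 μM, then incubated 24 or 48 h. MTT (0.5 mg/ml) was added for 3 h at 37 °C, formazan dissolved in DMSO, and absorbance read at 595 nm. Each assay was run in triplicate. IC50 came from nonlinear regression of a sigmoid dose-response curve, accepted when R^2 >0.95.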

HepG2 = test: Cytotoxicity against human HepG2 cells after 24 to 48 hrs by MTT assay; procedure, shortened: as §1
NCI-H460 = test: Cytotoxicity against human H460 cells after 24 to 48 hrs by MTT assay; procedure, shortened: as §1

Row | Compound | IC50 (MCF7) [µM] | IC50 (SH-SY5Y) [µM] | IC50 (HepG2) [µM] | IC50 (NCI-H460) [µM]
1 | COc1ccc(/C=C/C(=O)/C=C/c2nc3cc(Cl)ccc3n2C)cc1O | 3.5 | 4.8 | 4.1 | 7.3
2 | COc1ccc(/C=C/C(=O)/C=C/c2nc3cc([N+](=O)[O-])ccc3n2C)cc1O | 4.8 | 8.1 | 4.6 | 10.5
3 | COc1ccc(/C=C/C(=O)/C=C/c2nc3ccccc3n2C)cc1O | 3.6 | 4.8 | 2.9 | 6.9
4 | COc1ccc(/C=C/C(=O)/C=C/c2nc3cc(C)ccc3n2C)cc1O | 3.6 | 4.8 | 3.3 | 7.7
5 | COc1cc(/C=C/C(=O)/C=C/c2nc3cc([N+](=O)[O-])ccc3n2C)ccc1O | 3.7 | 4.6 | 3.7 | 6.7
6 | COc1ccc2c(c1)nc(/C=C/C(=O)/C=C/c1ccc(OC)c(O)c1)n2C | 3.7 | 4.8 | 4.2 | 11.7
7 | COc1cc(/C=C/C(=O)/C=C/c2nc3c(C)c(C)ccc3n2C)ccc1O | 14.1 | 19 | 8.5 | 31.9
8 | COc1cc(/C=C/C(=O)/C=C/c2nc3cc(O)ccc3n2C)ccc1O | 2.9 | 4.8 | 3.6 | 7.6
9 | COc1ccc2c(c1)nc(/C=C/C(=O)/C=C/c1ccc(O)c(OC)c1)n2C | 3.9 | 4.8 | 3.8 | 12.7
10 | COc1cc(/C=C/C(=O)/C=C/c2nc3c(C)cccc3n2C)ccc1O | 3.5 | 1 | 1.9 | 3
11 | CC(=O)O[C@H]1C(=O)[C@@]2(C)[C@H]([C@H](OC(=O)c3ccccc3)[C@]3(O)C[C@H](OC(=O)[C@H](O)[C@@H](NC(=O)c4ccccc4)c4ccccc4)C(C)=C1C3(C)C)[C@]1(OC(C)=O)CO[C@@H]1C[C@@H]2O [PACLITAXEL] | – | 0.004 | 0.007 | 0.008
12 | COc1ccc(/C=C/C(=O)/C=C/c2nc3c(C)c(C)ccc3n2C)cc1O | 3.5 | 4.8 | 3.9 | 7.3
13 | COc1cc(/C=C/C(=O)/C=C/c2nc3ccccc3n2C)ccc1O | 3.7 | 4.7 | 2.9 | 7
14 | COc1cc(/C=C/C(=O)/C=C/c2nc3cc(Cl)ccc3n2C)ccc1O | 4.4 | 4.7 | 4 | 8.9
15 | COc1cc(/C=C/C(=O)/C=C/c2nc3cc(C)ccc3n2C)ccc1O | 4.5 | 4.7 | 4.2 | 7.7
16 | COc1ccc(/C=C/C(=O)/C=C/c2nc3cc(O)ccc3n2C)cc1O | 1.9 | 4.6 | 3.7 | 7.2
17 | COc1cc(/C=C/C(=O)CC(=O)/C=C/c2ccc(O)c(OC)c2)ccc1O [CURCUMIN] | 49.8 | 105 | 87.5 | 51.3
18 | COc1ccc(/C=C/C(=O)/C=C/c2nc3c(C)cccc3n2C)cc1O | 7.4 | 19.1 | 14.7 | 25.4
